# CaV13 FRET inh = Disruptors of the CACNA1D IQ motif to Ca2+-dependent inactivation inhibitor domain association, primary screening, Förster resonance energy transfer in intact living …; HEK cells, CFP/YFP FRET ICDI-IQ, plate reader, 10 min; percent FRET-ratio fall versus neutral wells; inhibition, % at 12.3 µM; 340,000 compounds, 0.098% hits; AID 743397;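 active = mean replicate inhibition of at least 30% and at least 1% of replicates passing that level; inconclusive = only one of the two criteria is met; inactive = neither criterion is met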;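 note: 0% = median of the neutral control wells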
# RAD52 anneal inh = blocks human RAD52 DNA annealing; recombinant RAD52 DNA annealing, FRET fluorescence; 360,000 compounds, 0.46% hits; inhibition, % at 18.7 µM; AID 651710; P43351;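 active = every replicate showing at least 50% inhibition; inconclusive = mean inhibition at least 50% but not in every replicate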
# RAD54 inh = inhibitors of human RAD54 branch migration. RAD54 Holliday junction branch migration, FAM/BHQ fluorescence. inhibition, % at 10.4 µM. 360,000 compounds, 0.14% hits;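 active = mean normalized replicate activity at least 40 and at least half of replicates scoring 40 or more; inconclusive = only one of the two criteria met; inactive = mean below 40 and under half of replicates reaching 40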;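 note: 0% = median of neutral control wells and 100% = median of positive control wells; inhibitors cause a drop in the FAM fluorescence signal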
# Target sequence (Q92698 whole entry, looked up): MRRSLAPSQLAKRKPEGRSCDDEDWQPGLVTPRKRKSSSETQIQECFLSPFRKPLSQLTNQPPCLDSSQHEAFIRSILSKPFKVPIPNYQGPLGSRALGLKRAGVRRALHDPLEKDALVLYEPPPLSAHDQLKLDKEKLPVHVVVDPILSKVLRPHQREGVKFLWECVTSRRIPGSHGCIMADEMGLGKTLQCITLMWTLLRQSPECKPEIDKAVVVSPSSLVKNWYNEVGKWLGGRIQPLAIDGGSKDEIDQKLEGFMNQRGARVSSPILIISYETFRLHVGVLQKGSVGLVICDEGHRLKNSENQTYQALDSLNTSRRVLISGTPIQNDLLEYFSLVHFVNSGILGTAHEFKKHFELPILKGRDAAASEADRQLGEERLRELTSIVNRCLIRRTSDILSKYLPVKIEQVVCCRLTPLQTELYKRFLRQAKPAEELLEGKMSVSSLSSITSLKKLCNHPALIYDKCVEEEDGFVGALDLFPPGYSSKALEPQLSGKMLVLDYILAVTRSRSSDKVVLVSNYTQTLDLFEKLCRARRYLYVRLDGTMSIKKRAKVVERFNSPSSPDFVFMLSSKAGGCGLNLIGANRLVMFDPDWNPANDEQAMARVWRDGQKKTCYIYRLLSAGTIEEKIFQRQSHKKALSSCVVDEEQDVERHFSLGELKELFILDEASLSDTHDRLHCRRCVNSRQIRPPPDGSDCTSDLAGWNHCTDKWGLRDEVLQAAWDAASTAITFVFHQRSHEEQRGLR
# N-glyco inh = N-linked glycosylation inhibition. D54 ERlucT glycosylation luciferase reporter, 24 h; percent of 100 nM tunicamycin response. 360,000 compounds, 0.23% hits. reporter increase, % at 12.5 µM;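 active = mean luciferase reporter signal, scaled so untreated is 0 and the glycosylation-blocking control 100, at or above a set limit in every replicate; inconclusive = mean reaches the limit but not every replicate does; inactive = mean below the limit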;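 note: luciferase carries N-glycosylation sites so blocking glycosylation raises the light; 0% = median of neutral control wells and 100% = median of 100 nM tunicamycin wells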
# FN deposition inh = fibronectin deposition inhibition. AH1F fibroblasts, Alexa488-fibronectin deposition fluorescence, overnight. inhibition, % at 12.6 µM. 350,000 compounds, 0.086% hits;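 active = mean inhibition across replicates of 30% or more, regardless of how many single replicates reach that level; inconclusive = mean under 30% yet at least half of replicates reach 30%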;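 note: positive control wells lacked labelled fibronectin entirely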
#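 Material: AH1F fibroblast monolayer depositing Alexa488-labelled fibronectin into matrix / Amount: 10000 AH1F cells per well / Signal: fluorescence 485/525 nm / Medium: DMEM, 2% serum / Compound: single dose, pinned / Incubation: 1 h cell adhesion before compound, then overnight fibronectin incubation / Reagent: Alexa488-FN, 24 nM final / Read-out: inhibition of fibronectin deposition signal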
# * = called active by the depositor; ? = inconclusive; nt = not tested or not shown; + = active, no number; ! = repeats disagree. Sampled rows, rich in hits. Any-hit rate of the full collection: about 0.7%.
SMILES,CaV13 FRET inh,RAD52 anneal inh,RAD54 inh,N-glyco inh,FN deposition inh
Cc1cc(=O)n2nc(N3CCC(C(=O)N4CCN(C)CC4)CC3)sc2n1,-5,nt,3,0,nt
Cc1onc(-c2c(Cl)cccc2Cl)c1C(=O)N[C@@H]1C(=O)N2[C@@H]1SC(C)(C)[C@@H]2C(=O)O,-5,-4,0,31*!,2
CSc1nnc2c3cc(F)ccc3n(Cc3ccccc3)c2n1,-4,nt,-1,-4,2
CO[C@@H]1CN(C)C(=O)c2ccc(NC(=O)Nc3cccc(Cl)c3)cc2OC[C@H](C)NC[C@@H]1C,nt,28,-4,nt,6
CSc1ccccc1C(=O)C1CCCN(C(=O)CCc2cccnc2)C1 (stereo not drawn),5,0,-6,0,45*
CC(=O)N(C)C[C@H]1Oc2c(cccc2N(C)C)C(=O)N(C)C[C@H]1C,nt,nt,nt,nt,-3
Cc1cc(=O)oc2c(CN3CCN(CCO)CC3)c(O)ccc12,-2,-3,-6,1,-8
C[C@@H]1CCCCO[C@@H](CN(C)C)[C@H](C)CN([C@H](C)CO)C(=O)c2cc(NC(=O)Nc3cccc4ccccc34)ccc2O1,nt,17,3,nt,nt
CN(C)c1ccc(C=c2c3cc([N+](=O)[O-])ccc3n3c2cc(-c2ccccc2)[n+]3C)cc1,-7,100*,nt,-8,3
COc1ccc(Br)c(Cn2c(C)c(C(=O)NCc3ccc4c(c3)OCCO4)sc2=O)c1,47*,-22,-8,-5,9
COc1cc(NC(=O)c2ccc([N+](=O)[O-])o2)ccc1NC(=O)c1cccs1,0,-6,-2,14,10
COC(=O)[C@@H]1[C@@H](CO)[C@@H]2Cn3c(ccc(-c4ccccc4F)c3=O)[C@@H]2N1C(=O)c1cnccn1,nt,8,-8,nt,nt
CCC(=O)N(C)C[C@@H]1Oc2cc(C#Cc3ccncc3)ccc2S(=O)(=O)N([C@@H](C)CO)C[C@@H]1C,nt,-16,-3,nt,nt
COc1ccc(-c2cnc3c(NC(C)=O)cc(-c4cccc(C(=O)NCCO)c4)cn23)cc1OC,-10,0,5,0,-7
O=C(COc1ccc(/C=N/NC(=O)c2cc3ccccc3o2)cc1Br)Nc1ccccc1,-8,nt,4,62*,nt
C[C@H]1CCCCO[C@@H](CN(C)C(=O)CCCN(C)C)[C@@H](C)CN([C@@H](C)CO)C(=O)c2cc(NS(=O)(=O)c3ccc(Cl)cc3)ccc2O1,nt,54*,15,nt,-13
CCN(CC)c1ccc2c(C)c(Cl)c(=O)oc2c1,+,-10,nt,1,3
Cc1ccc(S(=O)(=O)c2cc3c(=O)n4ccccc4nc3n(C3CCCC3)c2=N)cc1,12,-30,4,-1,16
C[C@@H]1CCCCO[C@@H](CN(C)C)[C@H](C)CN([C@@H](C)CO)C(=O)c2cc(NC(=O)Nc3ccc(C(F)(F)F)cc3)ccc2O1,nt,53*,6,nt,nt
Cc1ccc(S(=O)(=O)c2cc3c(=O)n4ccccc4nc3n(CCc3ccccc3)c2=N)cc1,-3,-33,-8,69*,3
C[C@@H]1CN([C@H](C)CO)C(=O)c2cc(-c3ccccc3)cnc2O[C@@H]1CN(C)CC1CC1,nt,16,2,nt,-4
COc1ccc(-c2ccc(C3[C@@H]4CN(C(=O)Nc5cccc(F)c5)C[C@H]3N4)cc2)cc1 (stereo partly drawn),nt,84*,nt,nt,9
CC(C)(C)c1ccc(OCc2ccc(C(=O)Nc3cccnc3)o2)cc1,-7,-17,-8,29*,-13
O=C(C[C@@H]1CC[C@H]2[C@@H](COC[C@@H](O)CN2S(=O)(=O)c2ccc(Cl)cc2)O1)NCC1CCCCC1,nt,42,-4,nt,-7
O=C(O)C1=CC[C@@H](c2ccc(Cl)cc2)N(S(=O)(=O)c2ccc(Cl)cc2)[C@H]1c1ccc(F)cc1,39*,-5,8,2,-1
SMILES,CaV13 FRET inh,RAD52 anneal inh,RAD54 inh,N-glyco inh,FN deposition inh
Cc1ccccc1/C=C/C(=O)c1ccc([N+](=O)[O-])o1,-6,-15,nt,nt,42*
Oc1ccc(Nc2nc(-c3ccccc3)nc3ccccc23)cc1,nt,3,23,1,nt
Cc1noc(C)c1-c1ccc(C(=O)NCCc2ccccc2)c2occc12,40*,-43,7,19,2
Cc1ccc(C(=O)N/C(=C\c2ccco2)C(=O)NCCc2c[nH]c3ccccc23)cc1,-4,-47,nt,30*,-9
Cc1cc(C)n2ncc(C(=O)NCc3ccccc3)c2n1,-5,nt,3,-2,3
O=C(C[C@@H]1CC[C@H]2[C@@H](COC[C@H](O)CN2S(=O)(=O)c2ccc(F)cc2)O1)NCC1CCCCC1,nt,89*,6,nt,-5
CC(C)C(c1nnnn1Cc1ccco1)N1CCN(c2nc3ccccc3s2)CC1 (stereo not drawn),-4,nt,4,-4,39*
CCOc1ccc2nc(NCCNC(=S)NCCCN(C)C)c(C#N)cc2c1,+,37,nt,0,-4
Cc1ccc(S(=O)(=O)N2CC[C@@H]3[C@H]2c2cc(-c4cccc(C#N)c4)ccc2N(C)[C@H]3CO)cc1,nt,-4,3,nt,12
C/C=C/c1ccc([C@@H]2[C@@H](CO)N(C(C)=O)[C@@H]2CN(C)C(=O)CN(C)C)cc1,nt,nt,-18,nt,-5
C=Cc1ccc(Cn2c(C)c(C(=O)NCc3cccc(C(F)(F)F)c3)sc2=O)cc1,22,-23,-3,-2,-1
Cc1noc(C)c1S(=O)(=O)Nc1ccc2c(c1)C(=O)N([C@H](C)CO)C[C@@H](C)[C@@H](CN(C)S(=O)(=O)c1ccc(F)cc1)OCCCC[C@@H](C)O2,nt,57*,-9,nt,nt
Cc1cccn2c(=O)c3cc(C(=O)NCCN4CCOCC4)c(=N)n(Cc4ccc(F)cc4)c3nc12,102*,44,38,-20,-4
COc1ccc(NC(=O)Nc2ccc3c(c2)C(=O)N([C@@H](C)CO)C[C@H](C)[C@H](CN(C)Cc2ccccc2)OCCCC[C@@H](C)O3)cc1,nt,60*,6,nt,0
CCN1CCN(Cc2ccc(NC(=O)c3ccc(C)c(/C=C/c4cnc(Nc5cc(N6CCNCC6)nc(C)n5)cn4)c3)cc2C(F)(F)F)CC1,nt,nt,105*,-20,nt
C[C@H]1CN([C@@H](C)CO)C(=O)Cc2cc(NC(=O)CCC(F)(F)F)ccc2O[C@H]1CN(C)S(=O)(=O)c1ccc(Cl)cc1,-7,19,-10,32*,5
COc1cc(NC(C)CCCNC(C)C)c2ncccc2c1OC (stereo not drawn),-8,-37,-13,5,1
CC(=O)Oc1ccc(Cn2c(C)c(C(=O)NCc3ccc4c(c3)OCCO4)sc2=O)cc1,-6,-11,4,-2,0
O=C(C1CC1)N1C[C@@H]2N[C@H](C1)C2c1ccc(/C=C/c2ccccc2)cc1 (stereo partly drawn),nt,51*!,nt,nt,-9
COc1ccc2c3c([nH]c2c1)[C@@H](CO)NCC31CCN(Cc2ccc(F)cc2)CC1,nt,72*,nt,nt,-8
Cc1[nH][nH]c(=O)c1C(c1ccc(-c2ccc(F)cc2)o1)c1c(C)[nH][nH]c1=O,-5,-6,nt,18,nt
O=C(C[C@@H]1CC[C@H](NS(=O)(=O)c2cccc(F)c2)[C@H](CO)O1)NCc1ccc2c(c1)OCO2,nt,9,5,nt,2

# Source: PubChem (Broad Institute)
